{"data": "Experimental data pooled from the literature", "target": "Cytochrome P450 2C9 (CYP2C9, Homo sapiens, UniProt P11712)", "effect on": "enzyme activity", "mode": "inhibitor", "note": "Each line is one published result; the experiments were not run side by side."}
{"Structure (SMILES)": "CC(=O)N1CCN(c2ccc(OCC3COC(Cn4ccnc4)(c4ccc(Cl)cc4Cl)O3)cc2)CC1 (stereo not shown)", "test system": "human, liver microsomes", "conditions": "1 µM", "quantity": "inhibition", "result": "24%"}
{"Structure (SMILES)": "NC(=O)C1CCN(C(=O)Cc2ccc(N(CCCO)Cc3cnc4nc(N)nc(N)c4n3)cc2)CC1", "test": "luciferase", "conditions": "10 µM", "quantity": "inhibition", "result": "-7.8%"}
{"Structure (SMILES)": "O=C(NS(=O)(=O)c1ccc(Br)s1)c1ccc(Cl)cc1Cl", "test system": "human, liver microsomes", "quantity": "Ki", "result": "0.1 µM"}
{"Structure (SMILES)": "O=C(Nc1c2c(cc3c1CCC3)CCC2)NS(=O)(=O)/C=C/c1nccs1", "test system": "human, liver microsomes", "conditions": "2 µM, pH 7.4", "quantity": "inhibition", "result": "21.4%"}
{"Structure (SMILES)": "COC(=O)C1CCN(C(=O)c2cccc(NCc3cnc4nc(N)nc(N)c4n3)c2)CC1", "test": "luciferase", "conditions": "10 µM", "quantity": "inhibition", "result": "-4.69%"}
{"Structure (SMILES)": "Cc1cccc(F)c1N1CCC(N2Cc3cn(CC(C)(F)F)nc3N(Cc3ccccc3C(F)(F)F)C2=O)CC1", "test system": "human, liver microsomes", "quantity": "IC50", "result": "> 10 µM"}
{"Structure (SMILES)": "C=CC(=O)Nc1cc(Nc2nccc(Nc3cc(Cl)c(F)cc3C(C)(C)O)n2)c(OC)cc1N1CC[C@@H](N(C)C)C1", "test system": "human, liver microsomes", "conditions": "10 µM", "quantity": "inhibition", "result": "< 20%"}
{"Structure (SMILES)": "CCc1cc(/C(C)=N/OCc2ccc(C3CCCCC3)c(C(F)(F)F)c2)ccc1CN1CC(C(=O)O)C1", "test system": "human, liver microsomes", "conditions": "200 µM, 20 min", "quantity": "inhibition", "result": "43.2%"}
{"Structure (SMILES)": "NC(=O)C1CCCN1C(=O)Cc1ccc(N(CCCO)Cc2cnc3nc(N)nc(N)c3n2)cc1 (stereo not shown)", "test": "luciferase", "conditions": "10 µM", "quantity": "inhibition", "result": "-3.91%"}
{"Structure (SMILES)": "C=C[C@H]1C[N@@]2CC[C@H]1C[C@@H]2[C@@H](O)c1ccnc2ccc(OC)cc12", "test system": "human, liver microsomes", "conditions": "10 µM", "quantity": "inhibition", "result": "15%"}
{"Structure (SMILES)": "CC1(CO)C(O[C@@H]2O[C@H](C(=O)O)[C@@H](O)[C@H](O)[C@H]2O)CC[C@@]2(C)C1CC[C@]1(C)C2CC=C2[C@H]3CC(C)(C)[C@H](O)[C@@H](O)[C@]3(CO)[C@H](O)C[C@]21C (stereo partly shown)", "test": "mass spectrometry", "test system": "human, liver microsomes", "quantity": "IC50", "result": "> 90 µg/mL"}
{"Structure (SMILES)": "CC(=O)c1cccc(OCc2cc(C(=O)N(C)[C@@H](C)c3ccccn3)no2)c1", "test system": "human, liver microsomes", "quantity": "IC50", "result": "6.3 µM"}
{"Structure (SMILES)": "O=C(N[C@H](Cc1c[nH]c2ccccc12)C(=O)Nc1ccncc1)c1ccc(-c2cc(F)ccc2F)cc1F", "test system": "human, liver microsomes", "conditions": "1 µM", "quantity": "inhibition", "result": "92%"}
